One data set concerns the target Cytochrome P450 3A4 (Homo sapiens, UniProt P08684). The experiment in a line: Activity of human CYP3A4 expressed in microsomes isolated from baculovirus infected insect cell assessed as enzyme-mediated 2-hydroxy-3-(4-((6-methoxy-1-methyl-1H-benzo[d]imidazol-2-yl)methoxy)phenyl)propanamide formation at 20 uM after 2 hrs by radio-HPLC/LC-MS/MS analysis in presence of NADPH-generating system and NADPH-generating system/SAM. It is filed as ADME.

Data set [1] is described as follows: Drug metabolism in human hepatocytes assessed as formation of 5-hydroxy-5-(4-((6-methoxy-1-methyl-1H-benzo[d]imidazol-2-yl)methoxy)benzyl)thiazolidine-2,4-dione at 30 uM after 3 hrs by radio-HPLC/LC-MS/MS analysis in presence of NADPH-generating system and NADPH-generating system/SAM. It is filed as ADME, cell-based, Hepatocyte.
Data set [2] in a line: Drug metabolism in cynomolgus monkey liver microsomes assessed as formation of 3-(4-((6-methoxy-1-methyl-1H-benzo[d]imidazol-2-yl)methoxy)phenyl)-2-(methylsulfinyl)propanamide at 20 uM after 2 hrs by radio-HPLC/LC-MS/MS analysis in presence of NADPH-generating system/SAM. It is filed as ADME, Macaca fascicularis.
A short description of data set [3]: Drug metabolism in monkey hepatocytes assessed as formation of 5-(4-((6-methoxy-1H-benzo[d]imidazol-2-yl)methoxy)benzyl)thiazolidine-2,4-dione at 30 uM after 3 hrs by radio-HPLC/LC-MS/MS analysis in presence of NADPH-generating system and NADPH-generating system/SAM. As to conditions: cynomolgus monkey.
A short description of data set [4]: Drug metabolism in monkey hepatocytes assessed as formation of 2-((4-((2,4-dioxothiazolidin-5-yl)methyl)phenoxy)methyl)-1-methyl-1H-benzo[d]imidazol-6-yl hydrogen sulfate at 30 uM after 3 hrs by radio-HPLC/LC-MS/MS analysis. As to conditions: cynomolgus monkey.
Another data set concerns Plasma. As to the kind of experiment: Drug metabolism in po dosed monkey plasma assessed as formation of 5-(4-((6-methoxy-1H-benzo[d]imidazol-2-yl)methoxy)benzyl)thiazolidine-2,4-dione. As to conditions: rhesus monkey, in vivo. It is filed as ADME, organism-based, Macaca mulatta.
For data set [5], the target named is T1, UDP-glucuronosyltransferase 1A7 (Homo sapiens, UniProt Q9HAW7).
T1 sequence (Q9HAW7 whole entry): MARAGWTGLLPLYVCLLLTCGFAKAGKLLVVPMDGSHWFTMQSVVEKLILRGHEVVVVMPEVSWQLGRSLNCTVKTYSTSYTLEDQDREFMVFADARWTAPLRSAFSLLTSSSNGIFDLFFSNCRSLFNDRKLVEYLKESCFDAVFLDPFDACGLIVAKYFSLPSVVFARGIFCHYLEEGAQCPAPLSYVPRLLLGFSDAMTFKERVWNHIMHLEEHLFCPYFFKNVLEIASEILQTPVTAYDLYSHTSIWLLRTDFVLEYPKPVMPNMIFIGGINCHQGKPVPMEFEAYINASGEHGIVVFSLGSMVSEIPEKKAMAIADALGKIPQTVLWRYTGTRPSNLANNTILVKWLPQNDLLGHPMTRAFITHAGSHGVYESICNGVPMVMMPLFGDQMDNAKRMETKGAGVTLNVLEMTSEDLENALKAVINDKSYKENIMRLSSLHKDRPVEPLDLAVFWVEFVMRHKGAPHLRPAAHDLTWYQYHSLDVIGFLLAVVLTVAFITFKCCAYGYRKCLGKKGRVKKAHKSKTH
As to the kind of experiment: Activity of human UGT1A7 expressed in microsomes isolated from baculovirus infected insect cell assessed as enzyme-mediated (2S,3S,4S,5R,6R)-6-((1-carboxy-2-(4-((6-methoxy-1-methyl-1H-benzo[d]imidazol-2-yl)methoxy)phenyl)ethylthio)carbonylamino)-3,4,5-trihydroxytetrahydro-2H-pyran-2-carboxylic acid formation at 20 uM after 4 hrs by radio-HPLC/LC-MS/MS analysis in presence of UDPGA. It is filed as ADME.

The nature of data set [6]: Drug metabolism in cynomolgus monkey liver microsomes assessed as formation of 3-(4-((6-methoxy-1-methyl-1H-benzo[d]imidazol-2-yl)methoxy)phenyl)-2-(methylthio)propanamide at 20 uM after 2 hrs by radio-HPLC/LC-MS/MS analysis in presence of NADPH-generating system/SAM. Type of data set: ADME, Macaca fascicularis.
For another data set, the target named is Cytochrome P450 2D6 (Homo sapiens, UniProt P10635). The experiment in a line: Activity of human CYP2D6 expressed in microsomes isolated from baculovirus infected insect cell assessed as enzyme-mediated 2-amino-3-((1-carboxy-2-(4-((6-methoxy-1-methyl-1H-benzo[d]imidazol-2-yl)methoxy)phenyl)ethyl)disulfanyl)propanoic acid formation at 20 uM after 2 hrs by radio-HPLC/LC-MS/MS analysis. Type of data set: ADME. The essentials: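 Baculovirus-insect-cell microsomes expressing the human CYP (1 mg/ml protein) were incubated with [14C]rivoglitazone (20 μM) in 50 mM potassium phosphate (pH 7.4) or 100 mM Tris-HCl (pH 7.5) with an NADPH-generating system (2 mM NADP+, 20 mM glucose 6-phosphate, 2 units/ml G6PDH, 10 mM MgCl2) for 2 h at 37°C. Insect-cell control supersomes served as the control. Reactions were stopped with acetonitrile, and the concentrated supernatants were analysed by radio-HPLC, LC-MS and LC-MS/MS.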
Sequence of Cytochrome P450 2D6 (P10635 whole entry): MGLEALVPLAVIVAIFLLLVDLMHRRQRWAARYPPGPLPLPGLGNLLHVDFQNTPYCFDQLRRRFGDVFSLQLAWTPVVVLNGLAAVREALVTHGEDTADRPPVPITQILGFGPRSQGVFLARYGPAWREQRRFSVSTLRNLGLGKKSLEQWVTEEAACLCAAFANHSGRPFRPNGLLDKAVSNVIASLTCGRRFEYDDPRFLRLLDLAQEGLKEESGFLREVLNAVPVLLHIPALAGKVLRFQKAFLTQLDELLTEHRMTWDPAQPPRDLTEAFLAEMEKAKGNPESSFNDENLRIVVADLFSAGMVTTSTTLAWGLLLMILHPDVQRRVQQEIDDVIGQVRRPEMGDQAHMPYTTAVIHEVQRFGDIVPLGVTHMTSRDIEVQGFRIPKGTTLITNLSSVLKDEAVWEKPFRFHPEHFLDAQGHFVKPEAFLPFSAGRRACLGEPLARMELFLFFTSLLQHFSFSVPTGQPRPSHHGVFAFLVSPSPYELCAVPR

Data set [7] has as its target T2, UDP-glucuronosyltransferase 2B15 (Homo sapiens, UniProt P54855).
T2 sequence (P54855 whole entry): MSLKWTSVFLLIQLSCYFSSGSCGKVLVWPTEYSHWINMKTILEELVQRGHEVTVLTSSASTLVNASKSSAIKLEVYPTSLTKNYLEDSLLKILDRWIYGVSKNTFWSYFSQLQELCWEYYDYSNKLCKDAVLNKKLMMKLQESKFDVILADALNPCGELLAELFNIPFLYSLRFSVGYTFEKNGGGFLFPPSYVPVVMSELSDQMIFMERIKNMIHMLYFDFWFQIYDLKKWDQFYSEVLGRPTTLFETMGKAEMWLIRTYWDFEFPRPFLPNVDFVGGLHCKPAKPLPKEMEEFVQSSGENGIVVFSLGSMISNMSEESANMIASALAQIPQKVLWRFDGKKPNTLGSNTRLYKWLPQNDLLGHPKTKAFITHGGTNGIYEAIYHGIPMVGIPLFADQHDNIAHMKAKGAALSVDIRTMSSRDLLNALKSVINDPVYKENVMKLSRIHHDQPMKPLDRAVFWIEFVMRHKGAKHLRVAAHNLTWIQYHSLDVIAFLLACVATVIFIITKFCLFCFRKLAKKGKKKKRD
The experiment in a line: Activity of human UGT2B15 expressed in microsomes isolated from baculovirus infected insect cell assessed as enzyme-mediated (2S,3S,4S,5R,6R)-3,4,5-trihydroxy-6-(5-(4-((6-methoxy-1-methyl-1H-benzo[d]imidazol-2-yl)methoxy)benzyl)-2,4-dioxothiazolidin-3-yl)tetrahydro-2H-pyran-2-carboxylic acid formation at 20 uM after 4 hrs by radio-HPLC/LC-MS/MS analysis in presence of UDPGA. It is filed as ADME.

Data set [8] is described as follows: Drug metabolism in rat hepatocytes assessed as formation of 5-hydroxy-5-(4-((6-methoxy-1-methyl-1H-benzo[d]imidazol-2-yl)methoxy)benzyl)thiazolidine-2,4-dione at 30 uM after 3 hrs by radio-HPLC/LC-MS/MS analysis in presence of NADPH-generating system and NADPH-generating system/SAM. Type of data set: ADME, cell-based, Hepatocyte.
The subject of a further data set is Liver microsome. The experiment in a line: Drug level in Sprague-Dawley rat liver microsomes treated with [14C]-rivoglitazone at 20 uM after 2 to 4 hrs by radio-HPLC/LC-MS/MS analysis in presence of UDPGA, UDPGA/SAM and NADPH-generating system. It is filed as ADME.

Sequence of Cytochrome P450 3A4 (P08684 whole entry): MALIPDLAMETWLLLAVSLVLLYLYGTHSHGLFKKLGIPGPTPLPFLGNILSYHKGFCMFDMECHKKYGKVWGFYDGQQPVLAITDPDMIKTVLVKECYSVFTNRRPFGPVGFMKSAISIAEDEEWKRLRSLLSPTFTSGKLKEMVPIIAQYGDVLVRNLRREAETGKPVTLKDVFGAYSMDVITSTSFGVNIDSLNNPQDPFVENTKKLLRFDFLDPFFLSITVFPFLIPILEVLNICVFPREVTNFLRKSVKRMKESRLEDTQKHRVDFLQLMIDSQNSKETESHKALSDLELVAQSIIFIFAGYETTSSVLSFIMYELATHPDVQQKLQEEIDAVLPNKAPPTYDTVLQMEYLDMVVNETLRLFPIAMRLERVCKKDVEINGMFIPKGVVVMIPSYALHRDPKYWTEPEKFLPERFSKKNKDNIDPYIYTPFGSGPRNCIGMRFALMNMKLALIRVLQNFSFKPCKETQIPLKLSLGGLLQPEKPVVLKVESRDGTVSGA

On to `COc1ccc2nc(COc3ccc(C[14CH]4SC(=O)NC4=O)cc3)n(C)c2c1.Cl` (racemic), for which the Drug metabolism entry at Cytochrome P450 3A4 is recorded as “metabolite_detected”; in data set [1], “metabolite_detected”; in [2], “metabolite_detected”; in data set [3], “metabolite_not_detected”; in data set [4] it was “metabolite_detected”; with Plasma, “metabolite_detected”. In addition, the Drug metabolism result is “metabolite_not_detected” in [5]; “metabolite_detected” in [6]; “metabolite_not_detected” at Cytochrome P450 2D6; “metabolite_not_detected” in data set [7]; “metabolite_detected” in [8].

`COc1ccc2nc(COc3ccc(CC(S)C(=O)O)cc3)n(C)c2c1` (configuration not stated): in the data set on Liver microsome, the Drug metabolism entry is listed as “metabolite_detected”.

These data come from ChEMBL document CHEMBL3526048, “In vitro metabolism of rivoglitazone, a novel peroxisome proliferator-activated receptor γ agonist, in rat, monkey, and human liver microsomes and freshly isolated hepatocytes” (Drug Metab Dispos, 2011).
